In ChEMBL document CHEMBL4513216, “Probing the Open Global Health Chemical Diversity Library for Multistage-Active Starting Points for Next-Generation Antimalarials” (ACS Infect Dis, 2020) one finds cytotoxicity data, which are given here for 95 molecules.

A short description of the series: Toxicity liver stage against HepG2, at 10uM. The class given is cell-based. Also on record: test concentration 10 uM, cell line HepG2-A16-CD81EGFP. Conditions: human, HepG2-A16-CD81EGFP cells; read-out: INHIBITION
Put shortly:
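Uninfected HepG2-A16-CD81EGFP cells, 3 × 10^3 per well, 1536-well, plated on prespotted compound at 10 μM final, parasite-free screening media added to match infected plates; puromycin 10 μM positive, DMSO 0.5% negative; run in parallel with 48 h PbLuc assay at 37 °C, 5% CO2; viability by CellTiter-Glo luminescence, normalized to controls.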
On to `O=C(Nc1cc(C(F)(F)F)c[nH]c1=O)c1ccco1`, for which the cytotoxicity at 10 µM was -8.28%.

As for `c1ccc2c(Cc3nnc([C@H]4CCN(C5CCCCC5)C4)o3)c[nH]c2c1`, the cytotoxicity at 10 µM is -0.00726%.

Turning to `Fc1ccc(-c2c[nH]c([C@@H]3COCCN3)n2)cc1`, the cytotoxicity at 10 µM is -0.0368%.

For `COCc1cc(C[C@@H]2CC[C@H](O)[C@@H](CN(C)C)O2)no1`, the cytotoxicity at 10 µM is 12%.

Consider `CCOC(=O)CNC(=O)Cn1c(-c2ccoc2)nc(C)c1C`, for which the cytotoxicity at 10 µM was -2.8%.

Take `CNC(=O)CN(C(=O)c1ccccc1)[C@H]1C[C@H]2CCOC[C@H]2C1`: the cytotoxicity at 10 µM was -4.36%.

For `O=C(N[C@]12CC1CN(C(=O)c1ccco1)C2)c1ccco1` (stereo not given in full), the cytotoxicity at 10 µM is -0.479%.

Take `O=C(NCC1CC1)C1CCC2(CCN(C(=O)c3cnccn3)CC2)O1` (stereo not given): the cytotoxicity at 10 µM is -9.28%.

For the molecule `CCC(=O)N1CC[C@H](O)[C@@H]1Cc1ccccc1`, the cytotoxicity at 10 µM worked out at 0.081%.

For `COC[C@H]1CC[C@H]2[C@H](CCN2C(=O)c2ccncc2F)O1`, the cytotoxicity at 10 µM is -4.61%.

As to `Cc1noc([C@]23COC[C@H]2CN(C(=O)C2CCOCC2)C3)n1`, the cytotoxicity at 10 µM was 9.46%.

Consider `COc1nn(C)c2c1CCCN(C(=O)c1cccn1C)C2`, for which the cytotoxicity at 10 µM worked out at 1.53%.

As to `O=C1CC[C@H]2[C@H](CCN2C(=O)C2CCCO2)N1Cc1ccncc1` (stereo not given in full), the cytotoxicity at 10 µM amounted to 0.898%.

On to `Cc1nn(C)cc1CN(C)C(=O)c1ccccn1`, for which the cytotoxicity at 10 µM stood at 4.12%.

On to `CCC(CC)CN1CCN(CC(=O)Nc2ccc3nsnc3c2)CC1`, for which the cytotoxicity at 10 µM was -13.8%.

As for `CC(=O)Nc1nc(C2CCCN(C(=O)CN(C)C)C2)cs1` (stereo not given), the cytotoxicity at 10 µM is -43.4%.

Turning to `Cc1cnc(-c2nc(NC3CC3)ncc2-c2cc(C)no2)cn1`, the cytotoxicity at 10 µM is -21.3%.

`NC(=O)CN1CCCC(Cc2ccc(N)nn2)C1` (stereo not given): the cytotoxicity at 10 µM was -31.1%.

For the molecule `C[C@@H]1C[C@H](C(F)(F)F)n2nc(C3CCN(C(=O)C(C)(C)C)CC3)cc2N1`, the cytotoxicity at 10 µM was -32.8%.

Consider `CN1CCCC(Cc2cncc(C(=O)NC3CC3)c2)C1` (stereo not given), for which the cytotoxicity at 10 µM was -25.6%.

`COCCN1CCCC1c1nccnc1Nc1ncc(C)s1` (stereo not given): the cytotoxicity at 10 µM was -7.99%.

Take `CCC(CC)(CNC(C)=O)NC(C)c1ccccc1` (stereo not given): the cytotoxicity at 10 µM came out at 4.99%.

As for `Cc1cncc(C(=O)N(c2ccc(F)cn2)C2CCOCC2)c1`, the cytotoxicity at 10 µM was determined as 0.0591%.

With `Cc1nc(-c2ccc(CC(=O)N3CCN(C(=O)C4CC4)CC3)cc2)cs1`, the cytotoxicity at 10 µM amounted to 9.86%.

On to `O=C(NCc1ccc(N2CCCC2)nc1)N1CCc2sccc2C1`, for which the cytotoxicity at 10 µM is -6.87%.

Take `COc1ccc(F)cc1C(C)NC(=O)Nc1nncs1` (stereo not given): the cytotoxicity at 10 µM came out at 12.4%.

On to `Cc1n[nH]c(C2CN(CC(=O)NCc3cccs3)CCO2)n1` (stereo not given), for which the cytotoxicity at 10 µM is -4.13%.

As for `Cc1noc(C(C)N2CCN(CC(=O)N3CCCC3)CC2)n1` (stereo not given), the cytotoxicity at 10 µM turned out to be 0.678%.

For the molecule `COc1cccc(CC(=O)NCC(Cc2ccc(F)cc2)C(N)=O)c1` (stereo not given), the cytotoxicity at 10 µM turned out to be 4.78%.

On to `CN1CCN(C(=O)c2cnsn2)c2cc(F)ccc21`, for which the cytotoxicity at 10 µM was -9.03%.

For the molecule `CCC(CNC(=O)c1nc(=O)[nH][nH]1)Oc1cccc(F)c1` (stereo not given), the cytotoxicity at 10 µM was -6.76%.

On to `O=C(c1ccc(N2CCCC2)nn1)N1CCCc2ccc(F)cc21`, for which the cytotoxicity at 10 µM was -1.7%.

As to `CNS(=O)(=O)CC(=O)NC(C)Cc1ccc(Br)cc1` (stereo not given), the cytotoxicity at 10 µM was -10.9%.

As for `Cc1cc(C(=O)O)c2c(Br)cccc2n1`, the cytotoxicity at 10 µM was -0.575%.

Consider `CC(Cn1cccn1)NC(=O)NCCCN1CCCCCC1=O` (stereo not given), for which the cytotoxicity at 10 µM stood at 12.3%.

On to `Cc1nsc(NC2CCOC3(CCCC3)C2)n1` (stereo not given), for which the cytotoxicity at 10 µM turned out to be 8.85%.

Consider `Nc1cc(CCCNC(=O)NC2CC2)nn1-c1ccccc1`, for which the cytotoxicity at 10 µM came to 1.54%.

`Cc1cnn(CC2CCCN2Cc2coc(-c3cccs3)n2)c1` (stereo not given): the cytotoxicity at 10 µM was -3.01%.

`Cc1nc(C)n(CC2CN(Cc3cccc(C(N)=O)c3)CCO2)n1` (stereo not given): the cytotoxicity at 10 µM came out at 6.2%.

As for `Cc1ccc(N2CCc3ncnc(N(C)C)c3CC2)nn1`, the cytotoxicity at 10 µM was -102%.

Consider `CC1c2ncc(COCC3CC3)n2CCN1C(=O)c1ccn(C)n1` (stereo not given), for which the cytotoxicity at 10 µM stood at 0.993%.

As to `Cn1cc(-c2nnn3c2COC(CNC(=O)c2cccs2)C3)cn1` (stereo not given), the cytotoxicity at 10 µM came out at 3.31%.

Take `Cc1cc(C)c2c(NCCC34CCCN3CCC4)ncnc2n1`: the cytotoxicity at 10 µM is -2.43%.

For `CCS(=O)(=O)N1CCOC(CCCc2ccccc2)C1` (stereo not given), the cytotoxicity at 10 µM is -9.31%.

As to `CC(C)Cc1ncc2c(n1)CN(c1cc(NC3CC3)nc(N)n1)C2`, the cytotoxicity at 10 µM is -5.82%.

Turning to `Cc1ccc(C)c2c(O)cc(CN[C@H]3CCCCNC3=O)nc12`, the cytotoxicity at 10 µM was determined as 5.63%.

As to `Cc1ccccc1CC1(C(=O)O)CCCN(c2ncccn2)C1` (stereo not given), the cytotoxicity at 10 µM is 1.25%.

In the case of `O=C(c1ccc(C2CCCN2)s1)N1CCN2CCC1CC2` (stereo not given), the cytotoxicity at 10 µM was -8.52%.

For `O=C(CO)N1CCC2(CC1)CC(=O)N(Cc1cc(F)cc(F)c1)C2`, the cytotoxicity at 10 µM worked out at 9.92%.

Consider `CCN(C)[C@H]1CN(C(=O)c2cccc(N3CCS(=O)(=O)CC3)c2)C[C@@H]1O`, for which the cytotoxicity at 10 µM is -5.62%.

On to `CCCOC1CCCN(c2nc(COC)nc3c2cnn3C)C1` (stereo not given), for which the cytotoxicity at 10 µM is -1.42%.

On to `O=C(CCN1CCCO1)N1CC[C@@H](c2ccc3ccccc3c2)[C@H](O)C1`, for which the cytotoxicity at 10 µM is -1.04%.

In the case of `O=C(CCc1cc2n(n1)CCCNC2)NCCS(=O)(=O)N1CCCC1`, the cytotoxicity at 10 µM turned out to be 0.698%.

As for `Cc1nc(CN(Cc2cccnc2)Cc2ccsc2)c[nH]1`, the cytotoxicity at 10 µM stood at 0.935%.

For the molecule `CCc1cc(N2CCCNCC2)n2nc(C)c(C)c2n1`, the cytotoxicity at 10 µM turned out to be 4.46%.

In the case of `Cc1cc(C)n(CC2CN(CC(=O)N3CCC3)CCO2)n1` (stereo not given), the cytotoxicity at 10 µM was -10.7%.

Consider `Cc1cnn(CCNCC(=O)NC(C)c2ccc3c(c2)OCCO3)c1` (stereo not given), for which the cytotoxicity at 10 µM was -1.58%.

For `COc1cc(C)nc(N2CCN(C(=O)c3cccc(C#N)c3)CC2)n1`, the cytotoxicity at 10 µM was -3.54%.

With `NC(=O)C1CCN(C(=O)NCc2ccc(-c3ccn[nH]3)cc2)CC1`, the cytotoxicity at 10 µM was -1.73%.

Take `Cc1ccc(C(=O)NCCSCc2cccs2)cn1`: the cytotoxicity at 10 µM is -3.95%.

With `CS(=O)(=O)NC(=O)c1nnn(-c2ccccc2)c1C1CC1`, the cytotoxicity at 10 µM is -7.09%.

Take `Cc1noc(C2CCCN(C(=O)CCCNc3ncccn3)C2)n1` (stereo not given): the cytotoxicity at 10 µM is -3.92%.

As for `CCOc1ccc(C2CCCN2C(=O)NCCn2ccnc2)cc1` (stereo not given), the cytotoxicity at 10 µM was found to be 0.632%.

For `CC(=O)N1CCN(C(=O)CCn2c(C)nc3ccccc3c2=O)CC1`, the cytotoxicity at 10 µM is -4.81%.

As for `Cc1nn(C)c(Cl)c1C1CCCN1Cc1ccccn1` (stereo not given), the cytotoxicity at 10 µM is -0.459%.

`COc1ccc(C(=O)N2CCCC(n3cncn3)C2)nn1` (stereo not given): the cytotoxicity at 10 µM worked out at 5.58%.

As for `Cc1c(F)cc(C(=O)O)cc1S(=O)(=O)Nc1ccc(F)c(C#N)c1`, the cytotoxicity at 10 µM is -6.02%.

For the molecule `CN(C)C(=O)Cc1nc(CN2CCn3c(nnc3C3CC3)C2)cs1`, the cytotoxicity at 10 µM was -9.66%.

Regarding `Cc1cnn(CC2CCCN2Cc2ncc(-c3ccccc3)o2)c1` (stereo not given), the cytotoxicity at 10 µM was -8.4%.

For `O=C1CC[C@@H]2[C@@H](CCN2Cc2ccncc2)N1c1ccccc1`, the cytotoxicity at 10 µM is -1.88%.

In the case of `O=C([C@H]1CN(CCc2ccccc2)C[C@H]2OCC[C@@H]12)N1CCCO1`, the cytotoxicity at 10 µM was -9.49%.

On to `Cn1ncc2c1CN(Cc1ccc(F)cc1)CC2COCC1CC1` (stereo not given), for which the cytotoxicity at 10 µM stood at 9.55%.

Take `COc1ccc(N2CCCC3(C2)CN(c2cccnc2)CCO3)cc1` (stereo not given): the cytotoxicity at 10 µM worked out at 6.59%.

Consider `Cc1ccc(CN2CCc3[nH]nc(C(=O)N(C)C)c3C2)s1`, for which the cytotoxicity at 10 µM is -7.55%.

Turning to `CC(C)CN1CCS(=O)(=O)[C@@H]2CCN(S(=O)(=O)c3ccccc3)CC[C@@H]21`, the cytotoxicity at 10 µM was found to be 3.62%.

Take `Cc1ncnc2c1CCN(Cc1nccs1)CC2`: the cytotoxicity at 10 µM is 9.91%.

Consider `CS(=O)(=O)NCc1cnc2n1CCN(Cc1cccs1)CC2`, for which the cytotoxicity at 10 µM was found to be 3.04%.

Turning to `O=C(c1ccno1)N1CCO[C@@H]2CC(COCc3ccccn3)C[C@H]21` (stereo not given in full), the cytotoxicity at 10 µM was -103%.

For the molecule `Cn1nc(COCC2CC2)c2c1CN(C(=O)c1ccno1)CC2`, the cytotoxicity at 10 µM was -5.91%.

On to `Fc1ccc(CN2CCc3ncnc(C4CCOC4)c3CC2)cc1` (stereo not given), for which the cytotoxicity at 10 µM amounted to 12.3%.

Consider `CNC(=O)CN1CCC2(CCCN(CC3CCOC3)C2)CC1` (stereo not given), for which the cytotoxicity at 10 µM is -107%.

As to `CN1CCn2c(-c3cccc(F)c3)cnc2C12CCN(CC1CC1)CC2`, the cytotoxicity at 10 µM stood at 8.13%.

Take `Cc1ccc(CS(=O)(=O)N2Cc3c(CN(C)C)nn(C)c3C2)cc1`: the cytotoxicity at 10 µM was -98.2%.

In the case of `CC(C)N(C)C[C@H]1C[C@@H]2CN(Cc3ccco3)C[C@@H]2O1`, the cytotoxicity at 10 µM was -4.22%.

For the molecule `CNC(=O)CN1CCO[C@H]2CN(CC3CCOC3)C[C@H]21` (stereo not given in full), the cytotoxicity at 10 µM worked out at 7.64%.

Regarding `Cn1ccnc1CN1CCC2(CC1)CCN(c1cncnc1)C2=O`, the cytotoxicity at 10 µM was -65%.

For the molecule `COCCN1CCC2(CCCN(Cc3ccoc3)C2)C1=O` (stereo not given), the cytotoxicity at 10 µM stood at 0.582%.

`CC1=N[C@@]2(CC[C@@H]3CN(Cc4ccc(C)cc4)C[C@@H]32)C(=O)N1CC1CC1`: the cytotoxicity at 10 µM stood at 1.7%.

For `Cc1ccc(CN2C[C@@H]3CN(C(=O)c4cccn4C)C[C@@H]3C2)cc1`, the cytotoxicity at 10 µM was -4.25%.

In the case of `CN(C)[C@@H]1CN(C(=O)CCc2ccccc2)[C@@H]2CCCO[C@H]12`, the cytotoxicity at 10 µM is -3.02%.

On to `CC(C)NC(=O)C1c2c(ncn2C(C)C)CCN1Cc1ccccc1` (stereo not given), for which the cytotoxicity at 10 µM worked out at 0.167%.

`Cc1ccc(CN2CC[C@H]3[C@H]2CCN3S(=O)(=O)C2CC2)cc1`: the cytotoxicity at 10 µM came to 10.2%.

For the molecule `CC(C)CN1CCCC2(CCN(c3ccc(C#N)cn3)C2)C1` (stereo not given), the cytotoxicity at 10 µM was found to be 5.22%.

Consider `COCC1N(C(=O)Nc2ccccc2)C2CCC1(O)CC2` (stereo not given), for which the cytotoxicity at 10 µM stood at 3.15%.

Regarding `CN1[C@@H]2CC[C@H]1CN(C(=O)c1sccc1S(N)(=O)=O)CC2`, the cytotoxicity at 10 µM turned out to be 1.95%.
